Experimental data: ChEMBL document CHEMBL3351413, “Development of quinone analogues as dynamin GTPase inhibitors” (Eur J Med Chem, 2014)
The source made the active and inactive calls. The rule behind the calls is not given here.

Key:
[1] = Inhibition of phosphatidylserine-stimulated GTPase activity of sheep brain Dynamin 1 expressed in Sf21 cells assessed as inhibition of orthophosphate release from GTP by malachite green method; set-up: species or system Ovis aries
Procedure, shortened: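 DynI at 50 nM, stimulated with phosphatidylserine liposomes for 30 min. Pi release from GTP detected colorimetrically by malachite green. Compounds diluted from DMSO stocks, final DMSO at most 3.3%.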

[2] = Inhibition of phosphatidylserine-stimulated GTPase activity of sheep brain Dynamin 1 expressed in Sf21 cells assessed as inhibition of orthophosphate release from GTP up to 300 uM by malachite green method; conditions: Ovis aries
Procedure, shortened: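 DynI at 50 nM final was stimulated with phosphatidylserine liposomes for 30 min. Orthophosphate released from GTP was detected colorimetrically by Malachite Green. Compounds came from 30 mM DMSO stocks diluted in 50% DMSO/20 mM Tris-HCl pH 7.4; final DMSO was at most 3.3%.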

[3] = molecular target: T1, Dynamin-2 (Rattus norvegicus, UniProt P39052); assay: Inhibition of phosphatidylserine-stimulated GTPase activity of recombinant rat Dynamin 2 expressed in Sf21 cells assessed as inhibition of orthophosphate release from GTP by malachite green method
T1 sequence (P39052 whole entry): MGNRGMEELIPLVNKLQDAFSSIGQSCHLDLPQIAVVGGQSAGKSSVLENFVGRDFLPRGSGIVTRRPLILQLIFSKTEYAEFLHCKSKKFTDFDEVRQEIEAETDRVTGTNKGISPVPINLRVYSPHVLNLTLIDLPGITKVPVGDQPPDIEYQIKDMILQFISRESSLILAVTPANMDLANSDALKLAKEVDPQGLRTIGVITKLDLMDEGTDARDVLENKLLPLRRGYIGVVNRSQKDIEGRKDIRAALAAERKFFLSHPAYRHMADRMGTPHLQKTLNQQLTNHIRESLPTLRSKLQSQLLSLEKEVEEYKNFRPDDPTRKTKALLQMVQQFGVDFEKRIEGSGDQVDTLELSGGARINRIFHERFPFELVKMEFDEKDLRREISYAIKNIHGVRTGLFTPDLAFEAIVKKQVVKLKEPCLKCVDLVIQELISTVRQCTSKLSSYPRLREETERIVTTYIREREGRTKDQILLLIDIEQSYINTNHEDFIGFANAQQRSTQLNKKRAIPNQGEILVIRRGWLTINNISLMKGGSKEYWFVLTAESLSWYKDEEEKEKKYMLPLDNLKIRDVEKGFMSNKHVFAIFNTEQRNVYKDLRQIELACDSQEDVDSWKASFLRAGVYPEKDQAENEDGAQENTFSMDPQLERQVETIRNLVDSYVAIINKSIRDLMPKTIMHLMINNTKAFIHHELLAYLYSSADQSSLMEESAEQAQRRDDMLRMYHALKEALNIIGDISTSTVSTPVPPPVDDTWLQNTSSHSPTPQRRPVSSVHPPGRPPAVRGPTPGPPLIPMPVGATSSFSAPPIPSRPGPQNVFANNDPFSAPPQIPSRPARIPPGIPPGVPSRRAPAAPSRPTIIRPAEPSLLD
Procedure, shortened: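 His-6-tagged rat dynII expressed in Sf21 cells after polyethylenimine transfection (48 h), purified on GST-Amph2-SH3-sepharose. Enzyme at 50 nM, stimulated with phosphatidylserine liposomes for 90 min. Pi release from GTP read colorimetrically with malachite green. Final DMSO at most 3.3%.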

[4] = molecular target: T2, Dynamin-2 (Rattus norvegicus) (UniProt P39052); assay: Inhibition of phosphatidylserine-stimulated GTPase activity of recombinant rat Dynamin 2 expressed in Sf21 cells assessed as inhibition of orthophosphate release from GTP up to 300 uM by malachite green method
T2 sequence (whole entry): T1 sequence (P39052 whole entry)
Procedure, shortened: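 His-6-tagged rat dynII from pIEx-6-transfected Sf21 cells (polyethylenimine, DNA:PEI 1:5, 48 h), purified on GST-Amph2-SH3-sepharose. Enzyme at 50 nM final was stimulated with phosphatidylserine liposomes for 90 min. GTP-derived Pi release was read colorimetrically with Malachite Green. Final DMSO was at most 3.3%.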

[5] = molecular target: T3, Dynamin-1 (Homo sapiens) (UniProt Q05193); assay: Inhibition of Dynamin 1 in serum-starved human U2OS cells assessed as inhibition of clathrin-mediated Alexa-495-cojugated transferrin uptake pretreated up to 300 uM for 30 mins by high-content imaging method; format: cell-based
T3 sequence (whole entry): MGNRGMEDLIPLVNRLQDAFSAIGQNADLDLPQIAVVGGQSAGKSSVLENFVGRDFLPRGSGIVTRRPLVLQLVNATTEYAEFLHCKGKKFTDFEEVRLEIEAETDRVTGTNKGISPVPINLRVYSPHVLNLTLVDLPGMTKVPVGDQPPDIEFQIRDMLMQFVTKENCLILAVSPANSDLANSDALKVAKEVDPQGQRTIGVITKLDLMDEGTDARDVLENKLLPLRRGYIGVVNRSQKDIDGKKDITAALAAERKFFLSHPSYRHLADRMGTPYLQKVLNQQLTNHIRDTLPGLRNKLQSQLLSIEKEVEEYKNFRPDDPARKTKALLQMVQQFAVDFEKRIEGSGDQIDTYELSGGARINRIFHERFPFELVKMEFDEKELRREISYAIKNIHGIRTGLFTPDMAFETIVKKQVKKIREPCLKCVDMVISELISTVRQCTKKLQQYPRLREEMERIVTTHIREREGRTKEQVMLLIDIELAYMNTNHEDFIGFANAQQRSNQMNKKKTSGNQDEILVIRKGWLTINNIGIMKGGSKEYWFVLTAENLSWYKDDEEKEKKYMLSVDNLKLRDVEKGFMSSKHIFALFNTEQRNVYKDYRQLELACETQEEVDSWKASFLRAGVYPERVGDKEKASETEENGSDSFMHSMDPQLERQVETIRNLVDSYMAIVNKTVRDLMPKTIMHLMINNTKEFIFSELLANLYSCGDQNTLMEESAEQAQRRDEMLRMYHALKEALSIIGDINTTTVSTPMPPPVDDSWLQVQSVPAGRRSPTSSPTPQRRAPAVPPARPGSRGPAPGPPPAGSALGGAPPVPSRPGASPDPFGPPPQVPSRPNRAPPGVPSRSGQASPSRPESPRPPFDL
Procedure, shortened: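 U2OS cells plated on fibronectin-coated glass to 70–80% confluency and serum-starved overnight (16 h). Pretreated with compound or 1% DMSO vehicle for 30 min, then given fluorescent transferrin for 8 min at 37 °C.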

[6] = Competitive inhibition of phosphatidylserine-stimulated GTPase activity of sheep brain Dynamin 1 expressed in Sf21 cells by Lineweaver-Burk plot method in presence of Mg2+ and GTP; conditions: Ovis aries

Row | IC50 [1] [µM] | Structure (SMILES) | inhibition [2] | other results
1 | 112 | O=C1C=C(NCc2ccc(O)cc2)C(=O)C=C1NCc1ccc(O)cc1 |  | 
2 | 22.4 | O=C1C=C(Nc2ccc(O)cc2)C(=O)c2ccccc21 |  | 
3 |  | O=C1C=C(Nc2ccccc2)C(=O)C=C1Nc1ccccc1 | inactive | 
4 |  | O=C1C=C(NCc2cccnc2)C(=O)C=C1NCc1cccnc1 | inactive | 
5 |  | CCCNC1=CC(=O)C(NCCC)=CC1=O | inactive | 
6 |  | Cc1ccccc1NC1=CC(=O)C(Nc2ccccc2C)=CC1=O | inactive | 
7 |  | O=C1C=C(NCc2ccc(Br)cc2)C(=O)C=C1NCc1ccc(Br)cc1 | inactive | 
8 |  | CCNC1=CC(=O)C(NCC)=CC1=O | inactive | 
9 |  | O=C1C=C(NCCCCO)C(=O)C=C1NCCCCO | inactive | 
10 |  | COc1ccc(CNC2=CC(=O)c3ccccc3C2=O)cc1 | inactive | 
11 |  | C=CCNC1=CC(=O)C(NCC=C)=CC1=O | inactive | 
12 |  | COCCNC1=CC(=O)C(NCCOC)=CC1=O | inactive | 
13 | > 300 | CCCCCCNC1=CC(=O)C(NCCCCCC)=CC1=O |  | 
14 |  | COc1ccccc1NC1=CC(=O)C(Nc2ccccc2OC)=CC1=O | inactive | 
15 | > 300 | COc1ccc(NC2=CC(=O)C(Nc3ccc(OC)cc3)=CC2=O)cc1 |  | 
16 |  | CCCCNC1=CC(=O)C(NCCCC)=CC1=O | inactive | 
17 | > 300 | O=C1C=C(Nc2ccccc2CO)C(=O)C=C1Nc1ccccc1CO |  | 
18 |  | O=C(O)c1ccc(NC2=CC(=O)c3ccccc3C2=O)cc1 | inactive | 
19 | 109 | O=C1C=C(Nc2cccc(O)c2)C(=O)c2ccccc21 |  | 
20 | 387 | O=C1C=C(Nc2ccccc2Br)C(=O)C=C1Nc1ccccc1Br |  | 
21 |  | O=C1C=C(NCc2ccc(F)cc2)C(=O)C=C1NCc1ccc(F)cc1 | inactive | 
22 |  | O=C1C=C(NCCCO)C(=O)c2ccccc21 | inactive | 
23 |  | O=C1C=C(NCCO)C(=O)c2ccccc21 | inactive | 
24 | 11.1 | O=C1C=C(Nc2ccc(O)cc2)C(=O)C=C1Nc1ccc(O)cc1 |  | IC50 [3]: 23.6 µM
25 | 29 | O=C1C=C(NCc2ccc(C(=O)O)cc2)C(=O)C=C1NCc1ccc(C(=O)O)cc1 |  | 

Row | IC50 [1] [µM] | Structure (SMILES) | inhibition [2] | other results
26 | 170 | COc1ccc(CNC2=CC(=O)C(NCc3ccc(OC)cc3)=CC2=O)cc1 |  | 
27 | 314 | O=C(O)c1ccccc1NC1=CC(=O)c2ccccc2C1=O |  | 
28 | > 300 | CN(C)CCNC1=CC(=O)C(NCCN(C)C)=CC1=O |  | 
29 | 30.3 | O=C1C=C(Nc2cccc(CO)c2)C(=O)c2ccccc21 |  | 
30 |  | O=C1C=C(NCCCO)C(=O)C=C1NCCCO | inactive | 
31 | 150 | O=C1C=C(NCc2ccc(O)cc2)C(=O)c2ccccc21 |  | 
32 |  | O=C1C=C(NCc2ccccc2)C(=O)c2ccccc21 | inactive | 
33 |  | O=C1C=C(Nc2ccccc2)C(=O)c2ccccc21 | inactive | 
34 |  | COCCCNC1=CC(=O)C(NCCCOC)=CC1=O | inactive | 
35 | 29.5 | O=C1C=C(Nc2ccc(CO)cc2)C(=O)c2ccccc21 |  | 
36 |  | O=C1C=C(Nc2cccc(CO)c2)C(=O)C=C1Nc1cccc(CO)c1 | inactive | 
37 | 25.4 | O=C1C=C(Nc2cccc(C(=O)O)c2)C(=O)C=C1Nc1cccc(C(=O)O)c1 |  | IC50 [3]: 14.7 µM
38 |  | CC(C)CCNC1=CC(=O)C(NCCC(C)C)=CC1=O | inactive | 
39 | 50.2 | O=C1C=C(Nc2ccccc2C(=O)O)C(=O)C=C1Nc1ccccc1C(=O)O |  | 
40 | 10.6 | O=C1C=C(Nc2ccc(C(=O)O)cc2)C(=O)C=C1Nc1ccc(C(=O)O)cc1 |  | IC50 [3]: 9.1 µM
41 | > 300 | COc1cccc(NC2=CC(=O)C(Nc3cccc(OC)c3)=CC2=O)c1 |  | 
42 | 116 | O=C1C=C(NCCO)C(=O)C=C1NCCO |  | 
43 |  | O=C1C=C(NCCCCl)C(=O)C=C1NCCCCl | inactive | 
44 |  | CSCCNC1=CC(=O)C(NCCSC)=CC1=O | inactive | 
45 |  | CCCCCNC1=CC(=O)C(NCCCCC)=CC1=O | inactive | 
46 | 58 | O=C1C=C(NCCCBr)C(=O)C=C1NCCCBr |  | 
47 |  | O=C1C=C(NCc2ccc(Cl)cc2)C(=O)C=C1NCc1ccc(Cl)cc1 | inactive | 
48 |  | O=C(O)c1cccc(NC2=CC(=O)c3ccccc3C2=O)c1 | inactive | 
49 |  | Cc1ccc(CNC2=CC(=O)C(NCc3ccc(C)cc3)=CC2=O)cc1 | inactive | 
50 |  | O=C1C=C(NCCc2ccccc2)C(=O)C=C1NCCc1ccccc1 | inactive | 

Row | Structure (SMILES) | IC50 [1] [µM] | inhibition [2] | other results
51 | O=C1C=C(NCc2ccccc2)C(=O)C=C1NCc1ccccc1 | 273 | inactive | inhibition [4]: inactive
52 | O=C1C=C(Nc2cccc(O)c2)C(=O)C=C1Nc1cccc(O)c1 | 57.9 |  | IC50 [3]: 43.7 µM; inhibition [5]: inactive
53 | O=C1C=C(Nc2ccc(CO)cc2)C(=O)C=C1Nc1ccc(CO)cc1 | 21.5 |  | inhibition [6]: Active
